The list is not random: actives were taken first. Their share in the collection is about 4.2%.
UPR XBP1 act – activators of adaptive arm of unfolded protein response (XBP1); 0.33% of 330,000 active; CHO-XBP1 luciferase reporter, IRE1-XBP1 UPR activation, luminescence; percent of tunicamycin response, DMSO as zero; activation, % at 20 µM;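 active means versus positive control, 20 µM dose yields 30% or more activation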;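 further: 100% = tunicamycin at 10 µg/mL and 0% = DMSO only wells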
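Test system: CHO-XBP1 luciferase reporter cells | Buffer or medium: Serum-containing F12 medium, 10% FBS | Schedule: 6 h compound exposure at 37 °C, 5% CO2 | Detection: Steady-Glo luciferase glow luminescence, 10 min after reagent addition | Read-out basis: Activation, % of tunicamycin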
CHOP UPR activ – activators of apoptotic arm of unfolded protein response (CHOP). activation, % at 10 µM. CHO-CHOP luciferase reporter, UPR activation, luminescence; percent of tunicamycin response over DMSO baseline. 0.34% of 330,000 active;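 active means at 10 µM dose, activation of 40% or more, normalized to positive control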;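 further: 100% = tunicamycin at 10 µg/mL and 0% = DMSO alone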
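Assay system: CHO-CHOP cells, stable luciferase reporter of PERK-eIF2a-CHOP signalling / Buffer or medium: F12 plus 10% serum / Compound dosing: one dose, 10 µM in 0.5% DMSO / Times: 6 h compound treatment, 37 °C / Technique: luciferase luminescence / Read-out: % reporter activation, DMSO baseline versus tunicamycin full activation / Benchmarks: tunicamycin and DMSO controls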
Lipid droplet – modulators of hepatic lipid droplet formation; AML12 mouse hepatocytes, oleate lipid droplets, BODIPY imaging; inhibition, % at 6.5 µM; 0.4% of 240,000 active;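 active means lipid droplet intensity inhibited by at least 50%, with more than 500 cells counted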
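Test system: AML12 hepatocytes (mouse); reagent: oleate loading, 100 µM; dosing: one dose, 6.5 µM compound; incubation: overnight exposure; signal: fluorescence imaging, 20x objective, two fields per well; read-out basis: % inhibition of corrected integrated BODIPY droplet signal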
CHOP inh – CHOP inhibition in unfolded protein response | CHO-K1 CHOP-promoter luciferase, tunicamycin-induced, 15-18 h | 3.8% of 220,000 active | inhibition, % at 10 µM | AID 2732;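 active means compounds that reduced the stress-induced luciferase reporter signal by more than about 70% of percent inhibition, limit read from the data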;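 further: 0% = tunicamycin plus vehicle and 100% = wells without tunicamycin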
TMEM16A inh – blocks the mouse calcium-activated chloride channel TMEM16A. Q8BHY3. HEK293 TMEM16A/YFP iodide influx fluorescence, ionomycin. normalized B-score (activity score, 25-100; higher = stronger inhibition) at 10 µM. 1.2% of 310,000 active;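 active means ratio plate-corrected score three or more library SD toward inhibition, starting fluorescence score within five deviations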;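 further: score derived from kinetic fluorescence span divided by baseline fluorescence per well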
ANO1 activ – mouse TMEM16A channel activation, primary screen; Q8BHY3; HEK293 TMEM16A/YFP-H148Q/I152L, iodide quench fluorescence; stronger effect = lower value; B-score at 10 µM; 0.3% of 340,000 active; AID 623877;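 active means fluorescence-ratio B-score plate-corrected deviation score at least 3 library SD below zero, with starting fluorescence score within 5 deviations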;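 further: channel opened by trigger with iodide after compound preincubation; score built on the fluorescence ratio of max minus min over baseline; more negative score means more quench and so TMEM16A activation or potentiation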
CHOP confirm – confirmation of CHOP induction inhibitors | shares compounds with CHOP inh | CHO-CHOP promoter luciferase reporter, tunicamycin-induced, luminescence | inhibition, % at 10 µM | 45% of 2,100 active;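 active means mean of three repeat readings of reporter signal inhibition above a set limit, cut at about 70% in these data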;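 further: 0% = tunicamycin plus vehicle and 100% = wells lacking tunicamycin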
An asterisk follows results filed as active; i = inactive; ? = inconclusive; nt = not tested or not shown.

SMILES | UPR XBP1 act | CHOP UPR activ | Lipid droplet | CHOP inh | TMEM16A inh | ANO1 activ | CHOP confirm
Cc1cc(C2=NNC(=NC3CC3)SC2)c(C)n1-c1ccccc1F | -7 | -12 | -56 | 105* | i | i | 125*
O=C(CCl)N(c1ccccc1)c1c[nH]c2ccccc12 | -10 | 0 | nt | nt | i | i | -29
Cc1ccc(O)c(-c2cc(-c3ccccc3C)[nH]n2)c1 | 6 | 3 | 8 | 106* | nt | i | 8
Cc1ccc2nc(Nc3ccc4[nH]c(=O)[nH]c4c3)c(-n3nc(C)cc3C)nc2c1 | 4 | 2 | -1 | 104* | i | i | 114*
Cc1c[nH]c2ccccc12 | -2 | -1 | nt | nt | i | i | nt
CNc1ccc(Br)cc(C(=O)/C=C/c2cccc(Cl)c2Cl)c1=O | nt | nt | -3 | 101* | nt | i | -100
CCCc1ccc(Oc2cn[nH]c2-c2ccc(O)cc2O)cc1 | 3 | -1 | nt | 108* | i | i | 120*
Cc1occc1C(=O)Nc1sc2c(c1C(N)=O)CCC(C(C)(C)C)C2 (stereo not given) | 0 | 2 | 19 | 59 | i | i | nt
Cc1cc2ncn(-c3ncnc4sc5c(c34)CCC(C)C5)c2cc1C (stereo not given) | 0 | -1 | nt | 97* | i | i | 14
COCCn1c(=NC(=O)c2cc3ccccc3oc2=O)sc2cc(S(N)(=O)=O)ccc21 | 0 | -2 | -9 | 101* | i | i | -21
Cc1ccc(NC(=O)Cn2c(O)c(N=NC(=O)c3cc4ccccc4cc3O)c3ccccc32)cc1 | nt | nt | 12 | 97* | i | i | -21
CCOC(=O)c1c(-c2ccccc2)nnn1-c1nc(OCC)nc(N2CCCCC2)n1 | -1 | 3 | 3 | 101* | i | i | 62
CCOC(=O)c1ccc(N/C=C/C(=O)c2ccccc2)cc1 | -1 | 3 | 2 | 7 | i | i | nt
C/C(=C\c1ccco1)C1C(C#N)=C(N)Oc2n[nH]c(-c3ccc(C)cc3)c21 (stereo not given) | 3 | 0 | nt | 105* | i | i | 114*
CC(=O)c1c(C)[nH]c(C(=O)Nc2nc(-c3ccc(Cl)cc3)cs2)c1C | 6 | 1 | -2 | 35 | i | i | nt
CN(C)CC/C=C1/c2ccc(F)cc2Sc2ccc(Cl)cc21 | 2 | 2 | nt | nt | i | i | nt
O=[N+]([O-])c1ccc(N2CCN(c3ccccc3O)CC2)c(Cl)c1 | -1 | 0 | -2 | 96* | i | i | 17
Cc1sc2ncnc(N3CCC(C(=O)NNC(=O)COc4ccc(Cl)cc4)CC3)c2c1C | nt | nt | nt | nt | nt | i | nt
Cc1ccc(NC(=O)Cc2csc(-c3ccccc3)n2)cc1F | 1 | 1 | 7 | 33 | i | i | nt
CCCCN1C(=O)C(=O)N(CC(=O)Nc2sc(CC)cc2C(=O)OCC)C1=O | -2 | -3 | nt | nt | i | i | nt
O=c1[nH]c(SCc2nc3c(cnn3-c3ccccc3)c(=O)[nH]2)nc2ccccc12 | nt | nt | nt | 29 | nt | i | nt
CC1=CC(=O)C=C(C)C1=NOS(=O)(=O)c1ccccc1 | nt | nt | -108 | nt | nt | i | 74*
Cc1cc(C)c2c(CC(=O)Nc3ccc(Cl)cn3)coc2c1 | 2 | -2 | 9 | 97* | i | i | 12
CC(C)(C)OC(=O)NN1CC(=O)N2Cc3[nH]c4ccccc4c3C[C@H]2C1=O | 1 | 1 | -18 | nt | i | i | nt
Cc1ccc(-c2cc(C(=O)Nc3cc(C)on3)c3ccccc3n2)cc1 | -3 | -1 | -2 | -6 | i | i | nt
SMILES | UPR XBP1 act | CHOP UPR activ | Lipid droplet | CHOP inh | TMEM16A inh | ANO1 activ | CHOP confirm
CC(C)=CCc1c(O)cc2oc3c(CC=C(C)C)c(O)c(O)c(CC=C(C)C)c3c(=O)c2c1O | 2 | 8 | 5 | 97* | 100* | i | 120*
NNS(=O)(=O)c1ccc(N2CCCC2=O)c([N+](=O)[O-])c1 | 4 | 0 | 13 | -4 | i | i | nt
CCCCC1=CC2=C(c3ccco3)C(=O)C(C)(OC(=O)c3ccc(OC)cc3)C(=O)C2=CN1Cc1ccco1 (stereo not given) | -1 | 1 | 29 | 102* | i | i | 37
COc1ccc(OCc2nnc(NC(=O)Nc3ccc(F)cc3)s2)cc1 | -2 | -1 | -28 | 101* | i | i | 0
COc1ccc(/C=N/NC(=O)COc2ccccc2-c2ccccc2)cc1 | 9 | 1 | ? | 106* | i | i | 11
N/C(=N\c1nc(CSc2nc3ccccc3s2)cc(=O)[nH]1)Nc1ccc(F)cc1 | 19 | 2 | 15 | 99* | i | i | 18
CC(Sc1ccc(S(=O)(=O)N(C)C)cn1)C(=O)NC1CCCC1 (stereo not given) | 0 | 0 | nt | nt | nt | i | nt
CCc1ccc2c(c1)C(c1ccc([N+](=O)[O-])cc1)=NNC(c1ccc(C)cc1)=N2 | 14 | 8 | -8 | 97* | i | i | 83*
CCOC(=O)c1c(-c2ccncc2)csc1N | 2 | -1 | -1 | 34 | i | i | nt
O=C(/C=C/c1ccccc1)Nc1cccc(C(=O)O)c1 | -13 | -10 | -1 | 97* | i | i | 116*
CCOc1ccc(/C=C2\SC(=O)N(c3ccc(O)cc3)C2=O)cc1OC | 7 | 2 | -2 | 105* | i | nt | 15
COc1ccc(OC)c(NC(=O)c2ccc(-n3cccn3)nc2)c1 | 0 | -2 | nt | 15 | i | i | nt
Cc1ccsc1/C=C1/NC(=O)N(Cc2ccc(F)cc2)C1=O | -4 | 2 | -1 | 30 | i | i | nt
Cc1nc(NCc2ccc3c(c2)OCO3)c2nnn(Cc3ccccc3)c2n1 | 5 | 0 | nt | 101* | i | i | 66
Cc1ccc(S(=O)(=O)N2CCN(CC(=O)NC(=O)NCc3ccccc3)CC2)cc1C | -3 | 2 | -5 | 24 | i | i | nt
O=S(=O)(Nc1cc(Sc2ncn[nH]2)c(O)c2ccccc12)c1ccccc1 | 11 | 3 | -39 | 106* | nt | i | 77*
CCCCOc1ccc(NC(=O)CN2CCN(CC)CC2)cc1 | -1 | 2 | -25 | nt | i | i | nt

High-throughput results from PubChem.
